Measurements: paper PMC7194030 (Science translational medicine, 2019)
Structures can show the parent of a compound that is named as a salt. Where two headings read alike, the source gives them in different places.

Legend:
murine BFU-Es [1] = assay: Mouse BFU-E culture system; type: cell-based; details: for Percentage of Ter119+ cells with or without compound: day 14 of culture, flow cytometry; for BFU-E expansion: purified murine fetal liver BFU-Es, cell numbers counted days 0 to 9
Outline: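 Cells are counted from day 0 to day 9 (three distinct samples; two-way ANOVA). At end of culture, cells are stained with anti-Ter119 and Ter119+ percentage is measured by flow cytometry (three samples; one-tailed t test).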

murine BFU-Es [2] = assay: RNA-seq of cultured BFU-Es; type: cell-based, mouse; details: 100 μM oxyphenonium bromide or 3 nM PD102807
Outline: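 BFU-Es FACS-sorted from E14.5 mouse fetal liver and cultured at 37°C in serum-free SFEM II with SCF, EPO, IGF-1 and dexamethasone. Treatments: test compound (100 μM or 3 nM), 100 nM dexamethasone, or DMSO. RNA extracted with a column kit, Illumina libraries prepared, sequenced on HiSeq 2500. Three to six replicates.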

CFU-E = assay: Mouse CFU-E culture system; type: cell-based
human CD34+ HSPC = assay: Human CD34+ HSPC erythroid differentiation culture system; type: cell-based; details: for Formation of BFU-E colonies: human CD34+ HSPC; for Erythroid cell expansion: human CD34+ HSPC from healthy donors
[3] = test system: CD34+ cells from patients with MDS; assay: Erythroid differentiation culture of CD34+ cells from patients with MDS; type: cell-based, human
Outline: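 MDS patient CD34+ cells (eight patients) are cultured in SFEM with rhSCF 20 ng/ml, rhIL-3 5 ng/ml, EPO 1 U/ml and dexamethasone 1 nM, with DMSO or 3 nM test compound. Read-outs: relative cell expansion, CD235a+ fraction by flow cytometry, annexin V apoptosis, and May-Grünwald–Giemsa cytospin morphology. One-tailed t test.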

C57bl/6 mice [4] = details: in vivo
C57bl/6 mice [5] = assay: Pharmacodynamics study; type: in vivo, mouse
Outline: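 PHZ hemolytic anemia model: female C57bl/6 mice, 8–10 weeks old, randomised to groups and given test compound at different doses or DMSO control intraperitoneally every day. Anemia induced with intraperitoneal PHZ (60 mg/kg). Complete blood counts taken. 7 to 10 mice per group.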

[6] = test system: Mx1-Cre Srsf2P95H/WT MDS mice; type: in vivo; details: for BFU-E self-renewal (splenic BFU-E colonies): daily treatment
BFU-Es = assay: cAMP assay in BFU-Es; type: cell-based, mouse; details: PD102807 3 nM, forskolin 10 μM, 45 min
Outline: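 Sorted murine fetal-liver BFU-Es are exposed for 45 min to DMSO, 3 nM test compound, or 10 μM forskolin. Cells are lysed in 0.1 M HCl (20 min, room temperature) and cleared at 15,000g for 10 min. Samples are neutralized, acetylated, and run in a competitive cAMP immunoassay (antibody, then cAMP-HRP, 1 h each; HRP developer 1 h). The reaction is stopped with 1 M HCl and read at OD 450 nm.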

[7] = biological target: human recombinant CHRM4 receptor (Homo sapiens, UniProt P08173); details: protein binding assay, IC50 on CHRM1-5
Chain of human recombinant CHRM4 receptor (P08173 whole entry): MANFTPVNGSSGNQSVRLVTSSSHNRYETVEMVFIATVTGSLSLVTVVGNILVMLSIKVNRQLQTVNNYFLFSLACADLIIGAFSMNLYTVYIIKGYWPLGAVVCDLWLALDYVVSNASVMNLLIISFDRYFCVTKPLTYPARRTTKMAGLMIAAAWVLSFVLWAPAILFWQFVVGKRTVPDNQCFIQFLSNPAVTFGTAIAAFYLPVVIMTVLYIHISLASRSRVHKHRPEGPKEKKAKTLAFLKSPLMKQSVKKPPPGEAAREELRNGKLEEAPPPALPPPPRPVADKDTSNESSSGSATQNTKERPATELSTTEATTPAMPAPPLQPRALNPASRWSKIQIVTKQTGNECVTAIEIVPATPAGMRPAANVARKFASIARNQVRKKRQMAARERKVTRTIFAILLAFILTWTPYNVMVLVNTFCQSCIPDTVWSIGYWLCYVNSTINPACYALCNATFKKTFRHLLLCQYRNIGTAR

murine BFU-Es [8] = assay: BFU-E colony formation assay of cultured murine BFU-Es; type: cell-based, mouse; details: colonies counted on day 9 of colony formation assay
Outline: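 BFU-Es (lin−Ter119−CD16/CD32−Sca-1−CD41−c-Kit+CD71/Cd24a10%low) are FACS-sorted from E14.5 C57bl/6 fetal liver. Cells are then plated in MethoCult SF M3436, and colonies are counted on day 9. Nine distinct samples; one-tailed t test.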

Compound | Percentage of Ter119+ cells with or without compound (murine BFU-Es [1]) | BFU-E expansion (murine BFU-Es [1]) | BFU-E gene signature expression (murine BFU-Es [2]) | Formation of BFU-E colonies (human CD34+ HSPC) | Erythroid cell expansion (human CD34+ HSPC) | Anti-anemia minimal effective dose (C57bl/6 mice [5]) | BFU-E self-renewal (splenic BFU-E colonies) ([6]; MDS mice) | cAMP concentration in BFU-Es relative to DMSO (BFU-Es) | also measured
CCCCCCOC(=O)[C@]1(O)C[C@@H]2O[C@@]1(C)n1c3ccccc3c3c4c(c5c6ccccc6n2c5c31)C(=O)NC4 [KT5720] | – | – | – | – | – | – | – | – | Effect on CHRM4 antagonist-induced BFU-E expansion (murine BFU-Es [1]; 2 μM KT5720 with 3 nM PD102807, day 9): blocked CHRM4 antagonist–induced BFU-E expansion
CCOC(=O)c1c(C)[nH]c2ccc3c(c12)CN1CCc2cc(OC)ccc2C1O3 (stereo not shown) [PD102807] | no difference | promoted BFU-E expansion at nanomolar concentrations | up-regulated a gene signature characteristic of BFU-Es | increased formation of BFU-E colonies | expanded erythroid cells | 100 mg/kg | promoted BFU-E self-renewal | increased in concentration | CFU-E proliferation (CFU-E): no effect; Cell survival or differentiation with and without compound ([3]; 3 nM PD102807): no difference; Production of erythroid cells ([3]; 3 nM PD102807, eight patients): increased production of erythroid cells; Maximal tolerated dose (C57bl/6 mice [4]; mouse): 100 mg/kg; Tolerability in vivo ([6]; MDS mice): well tolerated; Weight loss, liver or kidney function ([6]; MDS mice): no substantial effects; White blood cell or platelet production ([6]; MDS mice): no influence; Selectivity for CHRM4 over other muscarinic acetylcholine receptors [7]: selectively inhibits CHRM4 over other muscarinic acetylcholine receptors
C=C[C@@]1(C)CC(=O)[C@]2(O)[C@@]3(C)[C@@H](O)CCC(C)(C)[C@@H]3[C@H](O)[C@H](OC(C)=O)[C@@]2(C)O1 [forskolin] | – | promoted BFU-E expansion | – | – | – | – | – | increased in concentration | –
Cc1ccccc1C(OCCN(C)C)c1ccccc1 (stereo not shown) [orphenadrine citrate] | – | triggered BFU-E expansion | – | – | – | 100 mg/kg | promoted BFU-E self-renewal | – | Tolerability in vivo ([6]; mouse, in vivo): well tolerated; White blood cell or platelet production ([6]; mouse, in vivo): no influence
CC[N+](C)(CC)CCOC(=O)C(O)(c1ccccc1)C1CCCCC1 (stereo not shown) [oxyphenonium bromide] | no difference | triggered BFU-E expansion | up-regulated a gene signature characteristic of BFU-Es | increased formation of BFU-E colonies | expanded erythroid cells | 25 mg/kg | promoted BFU-E self-renewal | – | BFU-E expansion and erythrocyte production (murine BFU-Es [1]; 100 μM oxyphenonium bromide): prolonged expansion resulting in increased production of erythrocytes; Formation of BFU-E colonies (murine BFU-Es [8]): increased formation of BFU-E colonies; Maximal tolerated dose (C57bl/6 mice [4]; female, C57bl/6, mouse, 7 days): 50 mg/kg
